# Measured values from ChEMBL document CHEMBL3627670, “Structure-activity relationship studies of QS11, a small molecule Wnt synergistic agonist” (Bioorg Med Chem Lett, 2015).
# Tests used:
# [1] = Synergistic agonist activity at Wnt/beta-catenin (unknown origin) expressed in Wnt-3A conditioned media stimulated with HEK293 cells incubated for 24 hrs by firefly luciferase based TOPflash reporter assay; type: cell-based; details: Homo sapiens, HEK293, 24 h
# Procedure, shortened: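 HEK293 cells stably transfected with TOPFlash reporter, stimulated with Wnt3A conditioned media plus compound for 24 h. Luciferase activity then read by Bright-Glo luminescence. EC50 (µM) derived, given as mean ± standard deviation.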
# [2] = target: ADP-ribosylation factor GTPase-activating protein 1 (Rattus norvegicus) (UniProt Q62848); experiment: (§1) Inhibition of poly-histidine tagged full-length rat ARFGAP1 expressed in Sf9 cells assessed as remaining enzyme activity at 20 uM using purified WT ARF1 pre-loaded with [gamm-32P]-labeled GTP incubated for 5 mins before ARF1-GTP addition followed by 25 mins incubation by scintillation counting method
# Chain of ADP-ribosylation factor GTPase-activating protein 1 (Rattus norvegicus) (Q62848 whole entry): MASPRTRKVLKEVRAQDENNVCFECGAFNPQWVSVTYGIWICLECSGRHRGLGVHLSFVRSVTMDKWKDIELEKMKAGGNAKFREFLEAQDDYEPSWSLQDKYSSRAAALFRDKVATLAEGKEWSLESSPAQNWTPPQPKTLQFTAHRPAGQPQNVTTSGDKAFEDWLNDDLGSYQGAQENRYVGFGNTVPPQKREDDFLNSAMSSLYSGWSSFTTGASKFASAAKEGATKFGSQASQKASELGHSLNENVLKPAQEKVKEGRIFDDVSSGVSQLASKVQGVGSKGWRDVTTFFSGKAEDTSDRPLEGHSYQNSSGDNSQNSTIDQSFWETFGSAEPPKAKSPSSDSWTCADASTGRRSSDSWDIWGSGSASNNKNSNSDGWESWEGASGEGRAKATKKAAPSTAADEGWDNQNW
# [3] = target: ADP-ribosylation factor GTPase-activating protein 1 (Rattus norvegicus) (UniProt Q62848); experiment: as §1, with “10” for “20”
# [4] = test system: HEK293; experiment: Potency index, ratio of EC50 for QS11 to EC50 for test compound for synergistic agonist activity at Wnt/beta-catenin (unknown origin) expressed in Wnt-3A conditioned media stimulated with HEK293 cells incubated for 24 hrs by firefly luciferase based TOPflash reporter assay; type: cell-based; details: Homo sapiens
smiles,measurement,setting,value
OC[C@H](Cc1ccccc1)Nc1nc(Oc2ccc3c(c2)CCC3)nc2c1ncn2Cc1ccc(Oc2ccccc2)cc1,EC50,[1],> 100 µM
same,Activity,[2],40%
same,Activity,[3],42%
CC(c1ccc(-c2ccccc2)cc1)n1cnc2c(N[C@H](CO)Cc3ccccc3)nc(Oc3ccc4c(c3)CCC4)nc21 (some centres not stated),EC50,[1],2.6 µM
same,Activity,[2],36%
same,Activity,[3],50%
CC[C@@H](CO)Nc1nc(Oc2ccc3c(c2)OCO3)nc2c1ncn2Cc1ccc(-c2ccccc2)cc1,EC50,[1],> 100 µM
same,Activity,[2],32%
same,Activity,[3],70%
COc1cccc(Oc2nc(N[C@H](CO)Cc3ccccc3)c3ncn(Cc4ccc(-c5ccccc5)cc4)c3n2)c1,EC50,[1],3.3 µM
same,Activity,[2],29%
same,Activity,[3],54%
Cc1ccccc1Cn1cc(Cn2cnc3c(N[C@H](CO)Cc4ccccc4)nc(Oc4ccc5c(c4)CCC5)nc32)nn1,EC50,[1],> 100 µM
same,Activity,[2],27%
same,Activity,[3],50%
c1ccc(-c2ccc(Cn3cnc4c(NCc5cccc6ccccc56)nc(Oc5ccc6ccccc6c5)nc43)cc2)cc1,EC50,[1],> 100 µM
same,Activity,[2],31%
same,Activity,[3],53%
COc1ccc(-c2ccc(Cn3cnc4c(N[C@H](CO)Cc5ccccc5)nc(Oc5ccc6c(c5)CCC6)nc43)cc2)cc1,EC50,[1],> 100 µM
same,Activity,[2],34%
same,Activity,[3],42%
COc1ccc(Oc2nc(N[C@H](CO)Cc3ccccc3)c3ncn(Cc4ccc(-c5ccccc5)cc4)c3n2)cc1OC,EC50,[1],3.6 µM
same,Activity,[2],22%
same,Activity,[3],55%
OC[C@H](Cc1ccccc1)Nc1nc(Oc2ccc3c(c2)CCC3)nc2c1ncn2CCOCc1ccccc1,EC50,[1],> 100 µM
same,Activity,[2],109%
same,Activity,[3],106%
OC[C@H](Cc1ccccc1)Nc1nc(N2CCOCC2)nc2c1ncn2Cc1ccc(-c2ccccc2)cc1,EC50,[1],1.5 µM
same,Activity,[2],71%
same,Activity,[3],98%
OC[C@H](Cc1ccccc1)Nc1nc(Oc2cccc3ccccc23)nc2c1ncn2Cc1ccc(-c2ccccc2)cc1,EC50,[1],6.6 µM
same,Activity,[2],24%
same,Activity,[3],35%
OC[C@H](Cc1ccccc1)Nc1nc(Oc2ccc3c(c2)OCO3)nc2c1ncn2Cc1ccc(-c2ccccc2)cc1,EC50,[1],8.5 µM
same,Activity,[2],39%
same,Activity,[3],49%
COC(=O)[C@H](Cc1ccccc1)Nc1nc(Oc2ccc3ccccc3c2)nc2c1ncn2Cc1ccc(-c2ccccc2)cc1,EC50,[1],0.65 µM
same,Activity,[2],17%
same,Activity,[3],25%
same,Ratio EC50,[4],2
FC(F)(F)c1cccc(Oc2nc(NCc3cccc4ccccc34)c3ncn(Cc4ccc(-c5ccccc5)cc4)c3n2)c1,EC50,[1],18 µM
same,Activity,[2],12%
same,Activity,[3],16%
c1ccc(-c2ccc(Cn3cnc4c(NCc5cccc6ccccc56)nc(Oc5ccc6c(c5)OCO6)nc43)cc2)cc1,EC50,[1],> 100 µM
same,Activity,[2],34%
same,Activity,[3],35%
COc1ccc(Cn2cc(Cn3cnc4c(N[C@H](CO)Cc5ccccc5)nc(Oc5ccc6c(c5)CCC6)nc43)nn2)cc1,EC50,[1],> 100 µM
same,Activity,[2],75%
same,Activity,[3],98%
CC[C@@H](CO)Nc1nc(Oc2ccc3ccccc3c2)nc2c1ncn2Cc1ccc(-c2ccccc2)cc1,EC50,[1],4 µM
same,Activity,[2],24%
same,Activity,[3],41%
OC[C@H](Cc1ccccc1)Nc1nc(Oc2ccc3c(c2)CCC3)nc2c1ncn2Cc1cn(-c2ccccc2)nn1,EC50,[1],> 100 µM
same,Activity,[2],57%
same,Activity,[3],105%
FC(F)(F)c1cccc(Oc2nc(NCCc3ccccc3)c3ncn(Cc4ccc(-c5ccccc5)cc4)c3n2)c1,EC50,[1],> 100 µM
same,Activity,[2],33%
same,Activity,[3],41%
COc1cccc(Oc2nc(NCc3cccc4ccccc34)c3ncn(Cc4ccc(-c5ccccc5)cc4)c3n2)c1,EC50,[1],> 100 µM
same,Activity,[2],29%
same,Activity,[3],37%
COC(=O)[C@H](Cc1ccccc1)Nc1nc(Oc2cccc3ccccc23)nc2c1ncn2Cc1ccc(-c2ccccc2)cc1,EC50,[1],3.4 µM
same,Activity,[2],12%
same,Activity,[3],21%
OC[C@H](Cc1ccccc1)Nc1nc(Oc2ccc3c(c2)CCC3)nc2c1ncn2Cc1ccccc1,EC50,[1],> 100 µM
same,Activity,[2],113%
same,Activity,[3],117%
COc1cc(OC)cc(Oc2nc(N[C@H](CO)Cc3ccccc3)c3ncn(Cc4ccc(-c5ccccc5)cc4)c3n2)c1,EC50,[1],1.9 µM
same,Activity,[2],11%
same,Activity,[3],24%
c1ccc(-c2ccc(Cn3cnc4c(NCc5cccc6ccccc56)nc(Oc5cccc6ccccc56)nc43)cc2)cc1,EC50,[1],> 100 µM
same,Activity,[2],20%
same,Activity,[3],20%
c1ccc(CCNc2nc(Oc3ccc4ccccc4c3)nc3c2ncn3Cc2ccc(-c3ccccc3)cc2)cc1,EC50,[1],> 100 µM
same,Activity,[2],86%
same,Activity,[3],90%
CC[C@@H](CO)Nc1nc(Oc2ccc3c(c2)CCC3)nc2c1ncn2Cc1ccc(-c2ccccc2)cc1,EC50,[1],4.5 µM
same,Activity,[2],57%
same,Activity,[3],90%
c1ccc(CCNc2nc(Oc3cccc4ccccc34)nc3c2ncn3Cc2ccc(-c3ccccc3)cc2)cc1,EC50,[1],> 100 µM
same,Activity,[2],20%
same,Activity,[3],32%
CC[C@@H](CO)Nc1nc(Oc2cccc3ccccc23)nc2c1ncn2Cc1ccc(-c2ccccc2)cc1,EC50,[1],1.3 µM
same,Activity,[2],15%
same,Activity,[3],22%
OC[C@H](Cc1ccccc1)Nc1nc(Oc2ccc3c(c2)CCC3)nc2c1ncn2Cc1cn(Cc2ccccc2)nn1,EC50,[1],> 100 µM
same,Activity,[2],62%
same,Activity,[3],93%
COC(=O)[C@H](Cc1ccccc1)Nc1nc(Oc2ccc3c(c2)OCO3)nc2c1ncn2Cc1ccc(-c2ccccc2)cc1,EC50,[1],1.1 µM
same,Activity,[2],18%
same,Activity,[3],31%
c1ccc(CCNc2nc(Oc3ccc4c(c3)OCO4)nc3c2ncn3Cc2ccc(-c3ccccc3)cc2)cc1,EC50,[1],> 100 µM
same,Activity,[2],27%
same,Activity,[3],31%
COc1cccc(Oc2nc(NCCc3ccccc3)c3ncn(Cc4ccc(-c5ccccc5)cc4)c3n2)c1,EC50,[1],> 100 µM
same,Activity,[2],40%
same,Activity,[3],46%
OC[C@H](Cc1ccccc1)Nc1nc(Oc2ccc3c(c2)CCC3)nc2c1ncn2Cc1ccc(-c2ccccc2)cc1,EC50,[1],1.5 µM
same,Activity,[2],10%
same,Activity,[3],33%
OC[C@H](Cc1ccccc1)Nc1nc(Oc2ccc3c(c2)CCC3)nc2c1ncn2Cc1ccc(-c2ccccc2F)cc1,EC50,[1],> 100 µM
same,Activity,[2],47%
same,Activity,[3],81%
O=[N+]([O-])c1ccc(Cn2cc(Cn3cnc4c(N[C@H](CO)Cc5ccccc5)nc(Oc5ccc6c(c5)CCC6)nc43)nn2)cc1,EC50,[1],> 100 µM
same,Activity,[2],45%
same,Activity,[3],58%
OC[C@H](Cc1ccccc1)Nc1nc(Oc2ccc3c(c2)CCC3)nc2c1ncn2-c1ccc(-c2ccccc2)cc1,EC50,[1],> 100 µM
same,Activity,[2],32%
same,Activity,[3],50%
OC[C@H](Cc1ccccc1)Nc1nc(Oc2cccc(C(F)(F)F)c2)nc2c1ncn2Cc1ccc(-c2ccccc2)cc1,EC50,[1],2.9 µM
same,Activity,[2],78%
same,Activity,[3],81%
Cc1ccccc1-c1ccc(Cn2cnc3c(N[C@H](CO)Cc4ccccc4)nc(Oc4ccc5c(c4)CCC5)nc32)cc1,EC50,[1],> 100 µM
same,Activity,[2],41%
same,Activity,[3],56%
COc1nc(N[C@H](CO)Cc2ccccc2)c2ncn(Cc3ccc(-c4ccccc4)cc3)c2n1,EC50,[1],2.6 µM
same,Activity,[2],39%
same,Activity,[3],70%
OC[C@H](Cc1ccccc1)Nc1nc(Oc2ccc3ccccc3c2)nc2c1ncn2Cc1ccc(-c2ccccc2)cc1,EC50,[1],4.4 µM
same,Activity,[2],35%
same,Activity,[3],53%
c1ccc(-c2ccc(Cn3cnc4c(NCc5cccc6ccccc56)nc(Oc5ccc6c(c5)CCC6)nc43)cc2)cc1,EC50,[1],> 100 µM
same,Activity,[2],63%
same,Activity,[3],74%
c1ccc(CCNc2nc(Oc3ccc4c(c3)CCC4)nc3c2ncn3Cc2ccc(-c3ccccc3)cc2)cc1,EC50,[1],> 100 µM
same,Activity,[2],50%
same,Activity,[3],60%
